# Assay results: publication PMC3940261 (Integrative biology : quantitative biosciences from nano to …, 2014)
# Legend:
# leucine aminopeptidase = settings: in vitro; cited from earlier work
# aminopeptidase N (CD 13) = settings: in vitro; cited from earlier work
# LTA4 hydrolase = settings: in vitro; cited from earlier work
# [1] = biological target: purine-sensitive aminopeptidase (PuSA); settings: in vitro; cited from earlier work
# [2] = tested on: peptidase activity in U937 cells; format: cell-based, human; settings: ensemble lysates, commercial capillary electrophoresis system
# Summary of the method: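 U937 cells were cultured long-term with the test compound (1, 2, 4, 8, 16 μM; DMSO ≤0.1%) or DMSO vehicle. A FAM-labelled reporter peptide (100 μM) and a carboxyfluorescein internal standard (20 μM) were loaded by pinocytosis for 10 min at 37 °C; hypotonic lysis set t = 0. Cells were held at 10⁶ cells/mL for 1 h at room temperature, then heat-lysed at 95 °C for 4 min. Supernatant was run on a bare 30-cm, 30-μm i.d. capillary, spiked with intact-substrate and K-FAM standards, and peaks were Gaussian-fitted.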
# [3] = tested on: four common aminopeptidases; settings: cited from earlier work
# [4] = tested on: degradation of a fluorogenic reporter; settings: 24 h exposure to media containing 1 μM Tosedostat; cited from earlier work
# [5] = tested on: peptidase activity in U937 cells; assay: Single-cell chemical cytometry of fluorescent reporter peptide degradation; format: cell-based, human; settings: for most common fragment peak pattern: single U937 cells
SMILES,IC50 (leucine aminopeptidase),IC50 (aminopeptidase N (CD 13)),IC50 (LTA4 hydrolase),IC50 [1],number of fluorescent fragment peaks from drug-treated cells [2],IC50 [3],inhibition of degradation of a fluorogenic reporter [4] [%],"peptidase activity in drug-treated cells relative to a vehicle control ([5]; at all doses (1, 2, 4, 8, 16 μM))",most common fragment peak pattern ([5]; dose 1 μM) [peaks],most common fragment peak pattern ([5]; dose 2 μM) [peaks],most common fragment peak pattern ([5]; dose 4 μM) [peaks],most common fragment peak pattern ([5]; dose 8 μM) [peaks]
CC(C)C[C@@H](C(=O)N[C@H](C(=O)O)c1ccccc1)[C@H](O)C(=O)NO [active form of Tosedostat],nanomolar range,nanomolar range,nanomolar range,nanomolar range,–,–,–,–,–,–,–,–
CC(C)C[C@@H](C(=O)N[C@H](C(=O)OC1CCCC1)c1ccccc1)[C@H](O)C(=O)NO [Tosedostat],–,–,–,–,≤ 8 fluorescent fragment peaks,nanomolar-range,50,inhibited,3,3,2,2
